Experimental findings from ChEMBL document CHEMBL1123816, “Synthesis and antidepressant properties of novel 2-substituted 4,5-dihydro-1H-imidazole derivatives” (J Med Chem, 1987) are described below.

Test [1] concerns the target T1, Adrenergic receptor alpha-2 (Rattus norvegicus, UniProt P22086+P19328+P22909).
T1 sequence (P22086 whole entry): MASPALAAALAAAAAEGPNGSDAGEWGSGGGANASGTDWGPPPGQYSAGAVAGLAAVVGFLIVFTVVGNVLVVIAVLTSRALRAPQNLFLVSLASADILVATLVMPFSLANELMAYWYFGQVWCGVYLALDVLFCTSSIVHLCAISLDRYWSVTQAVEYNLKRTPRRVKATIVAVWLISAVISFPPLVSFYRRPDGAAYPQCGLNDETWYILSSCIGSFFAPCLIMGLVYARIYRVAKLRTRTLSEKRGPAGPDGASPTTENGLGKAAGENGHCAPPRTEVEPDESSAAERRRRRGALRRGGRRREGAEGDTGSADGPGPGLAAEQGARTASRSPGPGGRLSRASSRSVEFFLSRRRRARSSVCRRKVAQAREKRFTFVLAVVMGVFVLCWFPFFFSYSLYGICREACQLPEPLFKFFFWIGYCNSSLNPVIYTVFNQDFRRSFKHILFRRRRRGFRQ
T1 sequence (P19328 whole entry): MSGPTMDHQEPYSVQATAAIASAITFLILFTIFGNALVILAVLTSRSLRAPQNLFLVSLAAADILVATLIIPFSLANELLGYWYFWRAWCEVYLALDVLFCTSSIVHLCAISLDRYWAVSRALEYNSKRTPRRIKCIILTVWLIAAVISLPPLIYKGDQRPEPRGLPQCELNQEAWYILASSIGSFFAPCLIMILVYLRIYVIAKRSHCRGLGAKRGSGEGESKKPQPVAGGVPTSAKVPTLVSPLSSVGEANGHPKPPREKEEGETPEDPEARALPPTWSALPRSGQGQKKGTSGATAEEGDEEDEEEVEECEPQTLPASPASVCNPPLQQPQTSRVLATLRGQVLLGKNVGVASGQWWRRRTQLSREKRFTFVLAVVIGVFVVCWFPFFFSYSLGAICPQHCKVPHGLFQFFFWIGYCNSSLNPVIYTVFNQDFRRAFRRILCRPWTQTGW
T1 sequence (P22909 whole entry): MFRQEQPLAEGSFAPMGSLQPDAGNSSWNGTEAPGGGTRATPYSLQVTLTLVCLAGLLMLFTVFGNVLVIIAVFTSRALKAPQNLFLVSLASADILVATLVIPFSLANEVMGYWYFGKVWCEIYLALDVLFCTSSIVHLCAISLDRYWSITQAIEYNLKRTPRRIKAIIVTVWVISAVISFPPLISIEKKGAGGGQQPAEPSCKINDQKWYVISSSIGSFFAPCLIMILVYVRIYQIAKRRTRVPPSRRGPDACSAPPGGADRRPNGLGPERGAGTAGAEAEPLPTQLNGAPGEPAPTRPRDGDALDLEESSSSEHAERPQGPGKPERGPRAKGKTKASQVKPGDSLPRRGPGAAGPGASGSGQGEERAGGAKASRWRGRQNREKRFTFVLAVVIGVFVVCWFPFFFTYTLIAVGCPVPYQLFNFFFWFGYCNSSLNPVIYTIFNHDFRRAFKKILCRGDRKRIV
Kind of test: In vitro antagonistic activity against alpha-2 adrenergic receptor in isolated electrically stimulated rat vas deferens (clonidine-induced decrease in twitch height). It is filed as functional, tissue-based.

In test [2] the target is T1, Adrenergic receptor alpha-2. Kind of test: Ability to displace [3H]clonidine from alpha-2 adrenergic receptor in rat brain homogenates in vitro. Type of test: tissue-based.
In test [3] the target is T2, Adrenergic receptor alpha-2 (Rattus norvegicus) (UniProt P22086+P19328+P22909). Briefly: In vitro antagonistic activity against alpha-2 adrenergic receptor in isolated electrically stimulated rat vas deferens (clonidine-induced decrease in twitch height) at 500 uM concentration. IA is Inactive, no antagonism at 500 uM. It is filed as functional.
For test [4], the target named is T2, Adrenergic receptor alpha-2 (Rattus norvegicus). Briefly: In vitro antagonistic activity against alpha-2 adrenergic receptor in isolated electrically stimulated rat vas deferens (clonidine-induced decrease in twitch height)at 500 uM concentration. IA is Inactive, no antagonism at 500 uM. Type of test: functional.
The target is the same in test [5]. Kind of test: In vitro antagonistic activity against alpha-2 adrenergic receptor in isolated electrically stimulated rat vas deferens (clonidine-induced decrease in twitch height) at 500 uM concentration;IA is Inactive, no antagonism at 500 uM. Type of test: functional.
The species entered for test [6] is Rattus norvegicus. Briefly: Inhibition of [3H]5-HT uptake into rat brain synaptosomes in vitro. Type of test: functional. The gist of the method:
(§1)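 Male Sprague–Dawley rat cerebral cortex (180–240 g) homogenized in 0.32 M sucrose; crude P2 synaptosomes. Preincubated 5 min at 25 °C in modified Krebs–Ringer phosphate with ascorbic acid, EDTA and nialamide. Uptake run 5 min with 0.1 μM final [3H]-5-HT or [3H]NE, stopped by ice-cold saline and filtration. Nonspecific uptake taken at 4 °C. Scintillation counting; IC50 with 95% confidence limits.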

Test [7] relates to Mus musculus. Kind of test: Effective dose required to antagonise clonidine-induced antinociception(ACA) in mouse by peroral administration;Values ranges from: 0.5-3.8. It is filed as functional. To be noted: po.
The species entered for test [8] is Rattus norvegicus. Briefly: Inhibition of [3H]norepinephrine uptake into rat brain synaptosomes in vitro;Values ranges from: 8.6-21. It is filed as functional. The gist of the method:
as §1

Test [9] has as its system Rattus norvegicus. Kind of test: Minimum effective dose required for inhibition of serotonin uptake was determined by PCA method in rat by peroral administration. It is filed as functional. To be noted: po, read-out: MED. An outline of the steps: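 Fasted male Sprague–Dawley rats (160–200 g) given test compound orally in water (10 mL/kg) 15 min before p-chloroamphetamine 3 mg/kg ip. Forebrain taken 3 h later, extracted in acidified butanol then heptane/0.1 N HCl. Serotonin in aqueous phase measured fluorometrically after o-phthalaldehyde condensation (excitation 360 nm). Minimum effective dose reported.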

For test [10], the system named is Mus musculus. Briefly: Effective dose required for inhibition of tetrabenazine-induced ptosis in mouse by peroral administration. It is filed as functional. To be noted: po. An outline of the steps: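 Swiss Webster mice; test compound in 0.9% NaCl (10 mL/kg) given po 30 min before ip tetrabenazine methanesulfonate (50 mg/kg, in 0.9% NaCl with moderate heating). Ptosis scored subjectively 30 min after tetrabenazine on a 0–4 scale (0 = complete eye closure, 4 = no closure). ED50 with 95% confidence limits from quantal dose–response analysis.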

Test [11] is filed under the species Rattus norvegicus. Kind of test: Inhibition of [3H]dopamine uptake into rat brain synaptosomes in vitro. It is filed as functional. The gist of the method: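 Male Sprague–Dawley rat corpus striatum (180–240 g) homogenized in 0.32 M sucrose; P2 synaptosomes. Preincubated 5 min at 25 °C in modified Krebs–Ringer phosphate with ascorbic acid, EDTA and nialamide. Uptake run 5 min with 0.1 μM final [3H]dopamine, ended by cold saline and GF/B filtration. Nonspecific uptake measured at 4 °C. IC50 with 95% confidence limits.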

The species named for test [12] is Rattus norvegicus. Kind of test: Inhibition of [3H]dopamine uptake into rat brain synaptosomes in vitro;Values ranges from: 0.09-0.18. It is filed as functional. An outline of the steps: (§2)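 Male Sprague–Dawley rat (180–240 g) cortex (NE, 5-HT) or striatum (DA) crude P2 synaptosomes in 0.32 M sucrose. Preincubated 5 min at 25 °C with drug in Krebs–Ringer phosphate containing ascorbate, EDTA, nialamide; 0.1 μM final [3H]amine added for 5 min. Stopped by cold saline and GF/B filtration; nonspecific uptake at 4 °C. IC50 with 95% limits computed.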

For test [13], the species on record is Rattus norvegicus. Kind of test: Inhibition of [3H]5-HT uptake into rat brain synaptosomes in vitro;Values ranges from: 0.14-0.22. Type of test: functional. The gist of the method: as §2
The species entered for test [14] is Rattus norvegicus. Kind of test: Inhibition of [3H]norepinephrine uptake into rat brain synaptosomes in vitro;Values ranges from: 0.01-0.07. Type of test: functional. An outline of the steps:
as §2

The subject of test [15] is Mus musculus. Briefly: Effective dose required for inhibition of tetrabenazine-induced ptosis in mouse by peroral administration;Values ranges from: 1.8-9.3. Type of test: functional. Particulars: po.
In test [16] the target is T2, Adrenergic receptor alpha-2 (Rattus norvegicus). Briefly: In vitro antagonistic activity against alpha-2 adrenergic receptor in isolated electrically stimulated rat vas deferens (clonidine-induced decrease in twitch height) at 500 uM concentration.;IA is Inactive, no antagonism at 500 uM. It is filed as functional.

Activity calls are given as the source filed them. The rule behind the calls is not given here. Some results are limits rather than exact numbers.

Turning to `C[C@@H]1c2ccccc2CC[C@@H]1CC1=NCCN1.Cl`, the pA2 (usually a measure of antagonist potency on a negative log scale) in [1] is 7.22. The Ki (commonly the equilibrium dissociation constant of an inhibitor or competing ligand from its target) in test [2] is 135 nM.

For `CC1=C(CC2=NCC(C)N2)CCc2ccccc21.Cl` (centres undefined), the pA2 entry in test [3] is “inactive”. In test [2], this compound came in with an inhibition constant (Ki) of more than 800 nM.

The compound `CC(C1=Cc2ccccc2CC1)C1=NCCN1.Cl` (centres undefined) displayed a pA2 in test [1] of 7.43. The Ki in test [2] turned out to be 32 nM.

In test [1], `CC1=C(Cc2ncc[nH]2)CCc2ccccc21` displayed a pA2 of 6.92. In test [2], this compound returned an inhibition constant (Ki) of 88 nM.

The compound `C1=C(CC2=NCCN2)Cc2ccccc21.Cl` yielded a pA2 in test [1] of 7.19. This compound gave an inhibition constant (Ki) in [2] of 76 nM.

As to `CC1=C(CC2=NCCN2C)CCc2ccccc21.Cl`, in test [4], the pA2 entry is “inactive”. The compound also gave a Ki in test [2] of 436 nM.

Take `CC1=C(CC2=NCCN2)Cc2ccccc21.Cl`: the pA2 in [1] came out at 7.71. Also, the inhibition constant Ki in test [2] was 6.9 nM.

In the case of `CCN1CCN=C1CC1=C(C)c2ccccc2CC1.Cl`, the pA2 result in test [5] is “inactive”. In test [2], the Ki was 548 nM.

As for `c1ccc2c(c1)OCC(C1=NCCN1)O2` (centres undefined) [IDAZOXAN], the 50% inhibitory concentration (IC50) (in general, the concentration that gives 50% inhibition) in the test listed under Rattus norvegicus [6] was more than 30000 nM; in the test filed under Rattus norvegicus [8] it was 13000 nM; in the test filed under Rattus norvegicus [11], more than 30000 nM. Moreover, the ED50 (in general, the midpoint of the dose-response relation) in the test on Mus musculus [7] was 1.3 mg/kg; with Mus musculus [10] it was more than 30 mg/kg. The minimal effective dose in the test on Rattus norvegicus [9] was more than 30 mg/kg.

Take `Cl.c1ccc2cc(CC3=NCCN3)ccc2c1`: the pA2 in test [1] was 7.67. Also, the Ki in test [2] was 48 nM.

As for `C[C@H]1c2ccccc2CC[C@@H]1CC1=NCCN1.Cl`, the inhibition constant Ki in [2] was 401 nM.

Take `Cc1c(CC2=NCCN2)ccc2ccccc12.Cl`: the pA2 in test [1] turned out to be 7.35. In addition, in test [2], the inhibitory constant (Ki) stood at 6.6 nM.

Regarding `CN(C)CCCN1c2ccccc2CCc2ccccc21` [IMIPRAMINE], the minimal effective dose with Rattus norvegicus [9] was found to be 30 mg/kg. The figures for the half-inhibitory concentration (IC50) in the test filed under Rattus norvegicus [12], in the test listed under Rattus norvegicus [13] and in the test listed under Rattus norvegicus [14] were 130 nM, 180 nM and 30 nM, respectively. The same compound displayed an ED50 in the test on Mus musculus [15] of 4.1 mg/kg.

As to `CC1=C(CC2=NCCCN2)CCc2ccccc21.Cl`, the pA2 result in [16] was “inactive”. In test [2], this compound gave a Ki of 334 nM.
